According to ChEMBL document CHEMBL3112482, “Nonclassical antifolates, part 5. Benzodiazepine analogs as a new class of DHFR inhibitors: synthesis, antitumor testing and molecular modeling study” (Eur J Med Chem, 2014):

Columns and labels:
Assay type in all cases: functional
[1] = system: Cancer cell lines; assay: Ratio of 5-FU LC50 to compound LC50 for human prostate cancer cells
Outline: (§1)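 Compounds passing the NCI single-dose primary screen were retested across the 60 human tumour cell lines (nine subpanels) over a 5-log dose range. GI50, TGI and LC50 were recorded for each cell line, with 5-fluorouracil run as the reference drug. Subpanel values for compound and 5-FU were then compared.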

[2] = system: Cancer cell lines; assay: Ratio of 5-FU LC50 to compound LC50 for human renal cancer cells; outline: as §1
[3] = system: Leukemia cell; assay: Ratio of 5-FU LC50 to compound LC50 for human leukemia cells; outline: as §1
[4] = system: Cancer cell lines; assay: Ratio of 5-FU LC50 to compound LC50 for human non-small cell lung cancer cells; outline: as §1
[5] = system: Cancer cell lines; assay: Ratio of 5-FU TGI to compound TGI for human breast cancer cells
[6] = system: Cancer cell lines; assay: Ratio of 5-FU TGI to compound TGI for human ovarian cancer cells
[7] = system: Cancer cell lines; assay: Ratio of 5-FU TGI to compound TGI for human colon cancer cells
[8] = system: Cancer cell lines; assay: Ratio of 5-FU TGI to compound TGI for human non-small cell lung cancer cells
[9] = system: Cancer cell lines; assay: Ratio of 5-FU GI50 to compound GI50 for human renal cancer cells; outline: as §1
[10] = system: Cancer cell lines; assay: Ratio of 5-FU GI50 to compound GI50 for human colon cancer cells; outline: as §1

COc1cc(/C=C2\CCCC3=C(c4cc(OC)c(OC)c(OC)c4)Nc4ccccc4N=C32)cc(OC)c1OC
11: RatioLC50 [1] | RatioLC50 [2] | RatioLC50 [3] | RatioLC50 [4] | Ratio [5] | Ratio [6] | Ratio [7] | Ratio [8] | RatioGI50 [9] | RatioGI50 [10]

COc1cc(/C=C2\CCCc3c2nc(N)nc3-c2cc(OC)c(OC)c(OC)c2)cc(OC)c1OC
15: RatioLC50 [1] | RatioLC50 [2] | RatioLC50 [3] | RatioLC50 [4] | Ratio [5] | Ratio [6] | Ratio [7] | Ratio [8] | RatioGI50 [9] | RatioGI50 [10]

COc1cc(/C=C2\CCCc3c2nc(C)nc3-c2cc(OC)c(OC)c(OC)c2)cc(OC)c1OC
15: RatioLC50 [1] | RatioLC50 [2] | RatioLC50 [3] | RatioLC50 [4] | Ratio [5] | Ratio [6] | Ratio [7] | Ratio [8] | RatioGI50 [9] | RatioGI50 [10]
